Results taken from ChEMBL document CHEMBL2380295, “Structure-activity studies on the side chain of a simplified analog of aplysiatoxin (aplog-1) with anti-proliferative activity” (Bioorg Med Chem, 2013).

How the values were obtained:
[1] = Growth inhibition of human HBC5 cells after 48 hrs by sulforhodamine B assay; format: functional; conditions: HBC5, 48 h
Method in brief: (§1)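 Yamori 39-line human cancer panel, NCI method with modifications. Cells plated in RPMI 1640 plus 5% FBS, attached overnight, then exposed 48 h to compound at 10^-8, 10^-7, 10^-6, 10^-5 and 10^-4 M. Sulforhodamine B staining read at 525 nm; % growth = 100[(T−T0)/(C−T0)] from duplicate-point averages, with T0 the time-zero absorbance. GI50 is the concentration giving 50.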

[2] = Growth inhibition of human HBC4 cells after 48 hrs by sulforhodamine B assay; format: functional; conditions: HBC4, 48 h; method in brief: as §1
Human gammaherpesvirus 4 [3] = test: Induction of EBV-early antigen expressed in human Raji cells at 10^-6 M after 48 hrs by immunofluorescence assay relative to control; format: organism-based; conditions: human gammaherpesvirus 4, raji, 1 µM
Method in brief: (§2)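 Raji B-lymphoblastoid cells (5 × 10^5/mL) in RPMI 1640 with 10% FBS, with 4 mM sodium n-butyrate as synergist and test compound at 10^-7 or 10^-6 M (final DMSO 0.4%). Incubated 48 h at 37 °C under 5% CO2. Smears were stained by indirect immunofluorescence using NPC patient serum and FITC anti-human IgG. At least 500 cells counted; % EA-positive recorded; n = 3, SEM.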

MKN-7 = test: Growth inhibition of human MKN7 cells after 48 hrs by sulforhodamine B assay; format: functional; conditions: MKN-7, 48 h; method in brief: as §1
HCT-116 = test: Growth inhibition of human HCT116 cells after 48 hrs by sulforhodamine B assay; format: functional; conditions: HCT-116, 48 h; method in brief: as §1
LOX IMVI = test: Growth inhibition of human LOXIMVI cells after 48 hrs by sulforhodamine B assay; format: functional; method in brief: as §1
SF-539 = test: Growth inhibition of human SF539 cells after 48 hrs by sulforhodamine B assay; format: functional; conditions: SF-539, 48 h; method in brief: as §1
ACHN = test: Growth inhibition of human ACHN cells after 48 hrs by sulforhodamine B assay; format: functional; method in brief: as §1
SF-268 = test: Growth inhibition of human SF268 cells after 48 hrs by sulforhodamine B assay; format: functional; conditions: SF-268, 48 h; method in brief: as §1
[4] = Cytotoxicity against human Raji cells assessed as cell viability at 10^-7 M; format: cell-based; conditions: read-out: Activity
NCI-H460 = test: Growth inhibition of human NCI-H460 cells after 48 hrs by sulforhodamine B assay; format: functional; conditions: NCI-H460, 48 h; method in brief: as §1
[5] = Growth inhibition of human HCC2998 cells after 48 hrs by sulforhodamine B assay; format: functional; conditions: HCC 2998, 48 h; method in brief: as §1
[6] = Growth inhibition of human RXF631L cells after 48 hrs by sulforhodamine B assay; format: functional; conditions: RXF 631, 48 h; method in brief: as §1
DMS-114 = test: Growth inhibition of human DMS114 cells after 48 hrs by sulforhodamine B assay; format: functional; conditions: DMS-114, 48 h; method in brief: as §1
MKN-45 = test: Growth inhibition of human MKN45 cells after 48 hrs by sulforhodamine B assay; format: functional; conditions: MKN-45, 48 h; method in brief: as §1
Human gammaherpesvirus 4 [7] = test: Induction of EBV-early antigen expressed in human Raji cells at 10^-7 M after 48 hrs by immunofluorescence assay relative to control; format: organism-based; conditions: human gammaherpesvirus 4, raji, 0.1 µM; method in brief: as §2
DMS-273 = test: Growth inhibition of human DMS273 cells after 48 hrs by sulforhodamine B assay; format: functional; conditions: DMS-273, 48 h; method in brief: as §1
OVCAR-5 = test: Growth inhibition of human OVCAR5 cells after 48 hrs by sulforhodamine B assay; format: functional; conditions: OVCAR-5, 48 h; method in brief: as §1
MKN-28 = test: Growth inhibition of human MKN28 cells after 48 hrs by sulforhodamine B assay; format: functional; conditions: MKN-28, 48 h; method in brief: as §1
[8] = Octanol-water partition coefficient, log P of the compound by HPLC analysis; format: physicochemical
Method in brief: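 log P was estimated from HPLC retention, with column dead time measured using unretained formamide.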

MKN-74 = test: Growth inhibition of human MKN74 cells after 48 hrs by sulforhodamine B assay; format: functional; conditions: MKN-74, 48 h; method in brief: as §1
[9] = Growth inhibition of human BSY1 cells after 48 hrs by sulforhodamine B assay; format: functional; conditions: BSY-1, 48 h; method in brief: as §1
NCI-H522 = test: Growth inhibition of human NCI-H522 cells after 48 hrs by sulforhodamine B assay; format: functional; conditions: NCI-H522, 48 h; method in brief: as §1
OVCAR-8 = test: Growth inhibition of human OVCAR8 cells after 48 hrs by sulforhodamine B assay; format: functional; conditions: OVCAR-8, 48 h; method in brief: as §1
NCI-H226 = test: Growth inhibition of human NCI-H226 cells after 48 hrs by sulforhodamine B assay; format: functional; conditions: NCI-H226, 48 h; method in brief: as §1
HT-29 = test: Growth inhibition of human HT-29 cells after 48 hrs by sulforhodamine B assay; format: functional; conditions: HT-29, 48 h; method in brief: as §1
U-251 = test: Growth inhibition of human U251 cells after 48 hrs by sulforhodamine B assay; format: functional; conditions: U-251, 48 h; method in brief: as §1
[10] = biological target: T1, Protein kinase C delta type (Homo sapiens, UniProt Q05655); test: Inhibition of [3H]PDBu binding to PKCdelta-C1A domain peptide (unknown origin)
T1 sequence (Q05655 whole entry, the tested form may be a part): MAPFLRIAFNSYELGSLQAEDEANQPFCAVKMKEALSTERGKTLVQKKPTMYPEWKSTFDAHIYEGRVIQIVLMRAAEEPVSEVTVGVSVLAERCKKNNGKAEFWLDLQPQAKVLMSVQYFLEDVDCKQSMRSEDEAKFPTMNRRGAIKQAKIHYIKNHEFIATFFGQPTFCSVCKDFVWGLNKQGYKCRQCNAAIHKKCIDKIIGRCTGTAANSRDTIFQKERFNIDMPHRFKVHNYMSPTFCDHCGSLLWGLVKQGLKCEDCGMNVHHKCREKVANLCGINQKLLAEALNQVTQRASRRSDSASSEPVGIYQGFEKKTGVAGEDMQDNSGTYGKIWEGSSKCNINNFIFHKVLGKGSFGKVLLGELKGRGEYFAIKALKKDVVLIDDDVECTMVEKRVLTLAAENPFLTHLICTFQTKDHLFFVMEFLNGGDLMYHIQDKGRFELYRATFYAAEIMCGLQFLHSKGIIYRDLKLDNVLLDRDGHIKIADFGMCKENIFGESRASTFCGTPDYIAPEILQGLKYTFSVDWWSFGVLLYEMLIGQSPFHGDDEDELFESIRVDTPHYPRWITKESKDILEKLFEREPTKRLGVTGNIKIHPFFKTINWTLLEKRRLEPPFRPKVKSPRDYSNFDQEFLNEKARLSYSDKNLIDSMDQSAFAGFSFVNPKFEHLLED
Method in brief: (§3)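 Competitive [3H]PDBu binding used 14 or 40 nM PKCδ C1 peptide and 20 nM [3H]PDBu (19.6 Ci/mmol), in 50 mM Tris-maleate (pH 7.4 at 4 °C) with 50 µg/mL phosphatidylserine, 3 mg/mL bovine γ-globulin and varied inhibitor concentrations. IC50 was taken as 50% inhibition of specific binding. Ki was derived by the Sharkey–Blumberg method.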

HCT-15 = test: Growth inhibition of human HCT15 cells after 48 hrs by sulforhodamine B assay; format: functional; conditions: HCT-15, 48 h; method in brief: as §1
NCI-H23 = test: Growth inhibition of human NCI-H23 cells after 48 hrs by sulforhodamine B assay; format: functional; conditions: NCI-H23, 48 h; method in brief: as §1
SF-295 = test: Growth inhibition of human SF295 cells after 48 hrs by sulforhodamine B assay; format: functional; conditions: SF-295, 48 h; method in brief: as §1
[11] = Cytotoxicity against human Raji cells assessed as cell viability at 10^-6 M; format: cell-based; conditions: read-out: Activity
KM12 = test: Growth inhibition of human KM12 cells after 48 hrs by sulforhodamine B assay; format: functional; conditions: KM12, 48 h; method in brief: as §1
[12] = Growth inhibition of human MKN1 cells after 48 hrs by sulforhodamine B assay; format: functional; conditions: MKN-1, 48 h; method in brief: as §1
PC-3 = test: Growth inhibition of human PC3 cells after 48 hrs by sulforhodamine B assay; format: functional; conditions: PC-3, 48 h; method in brief: as §1
A549 = test: Growth inhibition of human A549 cells after 48 hrs by sulforhodamine B assay; format: functional; conditions: A549, 48 h; method in brief: as §1
SNB-75 = test: Growth inhibition of human SNB75 cells after 48 hrs by sulforhodamine B assay; format: functional; conditions: SNB-75, 48 h; method in brief: as §1
OVCAR-4 = test: Growth inhibition of human OVCAR4 cells after 48 hrs by sulforhodamine B assay; format: functional; conditions: OVCAR-4, 48 h; method in brief: as §1
MDA-MB-231 = test: Growth inhibition of human MDA-MB-231 cells after 48 hrs by sulforhodamine B assay; format: functional; conditions: MDA-MB-231, 48 h; method in brief: as §1
[13] = biological target: T1, Protein kinase C delta type; test: Inhibition of [3H]PDBu binding to PKCdelta-C1B domain peptide (unknown origin); method in brief: as §3
St-4 = test: Growth inhibition of human St-4 cells after 48 hrs by sulforhodamine B assay; format: functional; conditions: St-4, 48 h; method in brief: as §1
MCF7 = test: Growth inhibition of human MCF7 cells after 48 hrs by sulforhodamine B assay; format: functional; conditions: MCF7, 48 h; method in brief: as §1
DU-145 = test: Growth inhibition of human DU145 cells after 48 hrs by sulforhodamine B assay; format: functional; conditions: DU-145, 48 h; method in brief: as §1
SK-OV-3 = test: Growth inhibition of human SKOV3 cells after 48 hrs by sulforhodamine B assay; format: functional; conditions: SK-OV-3, 48 h; method in brief: as §1
SNB-78 = test: Growth inhibition of human SNB78 cells after 48 hrs by sulforhodamine B assay; format: functional; conditions: SNB-78, 48 h; method in brief: as §1
OVCAR-3 = test: Growth inhibition of human OVCAR3 cells after 48 hrs by sulforhodamine B assay; format: functional; conditions: OVCAR-3, 48 h; method in brief: as §1

## CC(=O)Nc1ccc(O)cc1CCCC[C@@H]1C[C@@H]2C[C@@]3(O[C@H](CCC3(C)C)CC(=O)O[C@@H](CO)CC(=O)O2)O1
[1]
  GI50: > 100 µM
[2]
  GI50: > 100 µM
Human gammaherpesvirus 4 [3]
  Activity: 2.1%
MKN-7
  GI50: > 100 µM
HCT-116
  GI50: > 100 µM
LOX IMVI
  GI50: 74.1 µM
SF-539
  GI50: > 100 µM
ACHN
  GI50: > 100 µM
SF-268
  GI50: > 100 µM
[4]
  viability at 0.1 µM: 60%
NCI-H460
  GI50: > 100 µM
[5]
  GI50: 72.4 µM
[6]
  GI50: > 100 µM
DMS-114
  GI50: 55 µM
MKN-45
  GI50: > 100 µM
Human gammaherpesvirus 4 [7]
  Activity: 2%
DMS-273
  GI50: 43.7 µM
OVCAR-5
  GI50: > 100 µM
MKN-28
  GI50: 87.1 µM
[8]
  logP: 2.3
MKN-74
  GI50: 70.8 µM
[9]
  GI50: > 100 µM
NCI-H522
  GI50: > 100 µM
OVCAR-8
  GI50: > 100 µM
NCI-H226
  GI50: 53.7 µM
HT-29
  GI50: > 100 µM
U-251
  GI50: > 100 µM
[10]
  Ki: 8.7 µM
HCT-15
  GI50: > 100 µM
NCI-H23
  GI50: > 100 µM
SF-295
  GI50: 60.3 µM
[11]
  viability at 1 µM: 60%
KM12
  GI50: > 100 µM
[12]
  GI50: > 100 µM
PC-3
  GI50: > 100 µM
A549
  GI50: > 100 µM
SNB-75
  GI50: > 100 µM
OVCAR-4
  GI50: > 100 µM
MDA-MB-231
  GI50: > 100 µM
[13]
  Ki: 0.69 µM
St-4
  GI50: > 100 µM
MCF7
  GI50: > 100 µM
DU-145
  GI50: > 100 µM
SK-OV-3
  GI50: > 100 µM
SNB-78
  GI50: > 100 µM
OVCAR-3
  GI50: > 100 µM

## C[C@H]1[C@@H]2C[C@@]3(O[C@H](CCC3(C)C)CC(=O)O[C@@H](CO)CC(=O)O2)O[C@@H]1CCCCc1cccc(O)c1
[10]
  Ki: 0.022 µM

## CO[C@@H](CC[C@H](C)[C@H]1O[C@@]23C[C@H](OC(=O)C[C@H]([C@@H](C)O)OC(=O)C[C@](O)(O2)[C@H](C)CC3(C)C)[C@@H]1C)c1cccc(O)c1 [DEBROMOAPLYSIATOXIN]
[10]
  Ki: 0.0097 µM

## CO[C@@H](CC[C@H](C)[C@H]1O[C@@]23C[C@H](OC(=O)C[C@H]([C@@H](C)O)OC(=O)C[C@](O)(O2)[C@H](C)CC3(C)C)[C@@H]1C)c1cc(O)ccc1Br [APLYSIATOXIN]
[8]
  logP: 5.4

## CC1(C)CC[C@@H]2CC(=O)O[C@@H](CO)CC(=O)O[C@@H]3C[C@@H](CCCCc4ccccc4)O[C@@]1(C3)O2
[8]
  logP: 4.8
